ChEMBL document CHEMBL1159358, “Cytotoxic prenylflavanones from Taiwanese propolis” (J Nat Prod, 2003)
Values after ≈ are worked out from the molar mass of the structure shown. Active and inactive are the calls of the source. No cut-off for these calls is given here.

How the values were obtained:
[1] = test system: Radical scavenging activity; experiment: Antioxidant activity against DPPH radical scavenging activity at 6.25 ug/ml; assay type: functional
Procedure, shortened: (§1)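 Scavenging of DPPH radical: sample in methanol (3.125, 6.25, 12.5, 25.0 µg/mL final) mixed 1:1 with 0.15 mM DPPH in methanol; absorbance change at 517 nm followed for 1 min. Percent scavenged = 100 × (A0 − Ai)/A0, A0 being initial DPPH absorbance.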

[2] = test system: Radical scavenging activity; experiment: Antioxidant activity against DPPH radical scavenging activity at 3.125 ug/ml; assay type: functional; procedure, shortened: as §1
[3] = test system: Radical scavenging activity; experiment: Antioxidant activity against DPPH radical scavenging activity at 25 ug/ml; assay type: functional; procedure, shortened: as §1
[4] = test system: Radical scavenging activity; experiment: Antioxidant activity against DPPH radical scavenging activity at 12.5 ug/ml; assay type: functional; procedure, shortened: as §1
Melanoma cell [5] = experiment: Induction of apoptosis in human Melanoma cells assessed as accumulation at subG1 at 15 uM after 24 hrs by flow cytometry analysis; assay type: functional; conditions: in the assay text read “15 ug/mL” for “15 uM”
Procedure, shortened: (§2)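 Melanoma cells (1 × 10^6 per 60 mm dish) preincubated 12 h, then exposed to 15 µg/mL compound or DMSO for 0, 3, 6, 12 or 24 h. Cells fixed in ice-cold ethanol at −20 °C overnight, treated with Triton X-100/RNase A 30 min at 37 °C, stained with propidium iodide. Sub-G1 (lower DNA content) fraction measured by flow cytometry.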

[6] = test system: Radical scavenging activity; experiment: Antioxidant activity against DPPH radical scavenging activity; assay type: functional; procedure, shortened: as §1
Melanoma cell [7] = experiment: Induction of apoptosis in human Melanoma cells assessed as accumulation at subG1 at 15 ug/mL after 6 hrs by flow cytometry analysis
Melanoma cell [8] = experiment: Cytotoxicity against human Melanoma cells after 24 hrs by trypan blue exclusion assay; assay type: functional, cell-based
Procedure, shortened: (§3)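 Human melanoma and C6 glioma cells grown in DMEM with 10% FBS and 1% penicillin/streptomycin, 37 °C, 5% CO2. Seeded at 1 × 10^5 cells/well and exposed to various compound concentrations for 24 h. Cells counted; viability by trypan blue exclusion.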

C6 [9] = experiment: Cytotoxicity against rat C6 cells after 24 hrs by trypan blue exclusion assay; assay type: functional, cell-based; conditions: C6, 24 h; procedure, shortened: as §3
HL-60 [10] = experiment: Cytotoxicity against human HL60 cells at >15 ug/ml after 24 hrs by trypan blue exclusion assay; assay type: functional, cell-based
Procedure, shortened: (§4)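 HL-60 cells grown in RPMI 1640 with 10% FBS and 1% penicillin/streptomycin, 37 °C, 5% CO2. Seeded at 1 × 10^5 cells/well and exposed to various compound concentrations for 24 h. Cells counted; viability by trypan blue exclusion.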

C6 [11] = experiment: Cytotoxicity against rat C6 cells at >15 ug/m after 24 hrs by trypan blue exclusion assay; assay type: functional, cell-based; procedure, shortened: as §3
Melanoma cell [12] = experiment: Induction of apoptosis in human Melanoma cells assessed as accumulation at subG1 at 15 ug/mL after 3 hrs by flow cytometry analysis
HL-60 (Homo sapiens) = experiment: Induction of apoptosis in human HL-60 cells assessed as DNA fragmentation at 5 ug/ml after 24 hrs by agarose gel electrophoresis
Melanoma cell [13] = experiment: Induction of apoptosis in human Melanoma cells assessed as accumulation at subG1 at 15 uM after 12 hrs by flow cytometry analysis; assay type: functional; conditions: in the assay text read “15 ug/mL” for “15 uM”; procedure, shortened: as §2
HL-60 [14] = experiment: Cytotoxicity against human HL60 cells after 24 hrs by trypan blue exclusion assay; assay type: functional, cell-based; conditions: HL-60, 24 h; procedure, shortened: as §4

IC50 [6] [µg/mL] | Structure (SMILES) | Activity [1] [%] | Activity [2] [%] | Activity [3] [%] | Activity [4] [%] | Activity (Melanoma cell [5]) [%] | Activity (Melanoma cell [7]) [%] | IC50 (Melanoma cell [8]) [µg/mL] | IC50 (C6 [9]) [µg/mL] | Activity (HL-60 [10]) | Activity (C6 [11]) | Activity (Melanoma cell [12]) [%] | Activity (HL-60 (Homo sapiens)) | Activity (Melanoma cell [13]) [%] | IC50 (HL-60 [14]) [µg/mL]
– | O=C(/C=C/c1ccc(O)c(O)c1)OCCc1ccccc1 | 85.5 | 39.1 | 99.8 | 98.5 | – | – | – | – | – | – | – | – | – | –
5 (≈ 11.3 µM) | C/C(=C/Cc1c([C@@H]2CC(=O)c3c(O)cc(O)cc3O2)ccc(O)c1O)CCCC(C)(C)O [PROPOLIN A] | 72.2 | 36 | 99.5 | 92.1 | 40.95 | 15.22 | 6 (≈ 13.6 µM) | 3.5 (≈ 7.91 µM) | Active | Active | 15.01 | Active | 23.93 | 7.5 (≈ 16.9 µM)
9 (≈ 20.3 µM) | C/C(=C\Cc1cc([C@@H]2CC(=O)c3c(O)cc(O)cc3O2)cc(O)c1O)CCCC(C)(C)O [PROPOLIN B] | 36.7 | 18.3 | 94.7 | 85.7 | – | – | 7.5 (≈ 16.9 µM) | 4 (≈ 9.04 µM) | – | – | – | – | – | 7.5 (≈ 16.9 µM)
